Our source for the MIC and GI50 values is ChEMBL document CHEMBL1148479, “Antineoplastic agents. 520. Isolation and structure of irciniastatins A and B from the Indo-Pacific marine sponge Ircinia ramosa” (2004).

What all share (format): functional
The subject of one experiment is Cryptococcus neoformans. Description: Compound was tested for minimum inhibitory concentration against Cryptococcus neoformans ATCC 90112. The gist of the method: (§1)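 Standard broth microdilution susceptibility method. The fungal test follows the M27-A yeast reference standard. MIC is the lowest concentration that inhibits all visible growth of the organism (optically clear wells).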

The next experiment concerns KM-20L2. Description: Compound was tested for cancer cell line growth inhibition against human colon (KM20L2) cell line. Summed up:
(§2)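 NCI sulforhodamine B protocol. Cells in 5% fetal bovine serum/RPMI1640 are seeded in 96-well plates and incubated 24 h, then exposed to serial compound dilutions for 48 h. Cells are fixed with trichloroacetic acid, stained with SRB and read by microplate reader. GI50 is the concentration giving a 50% reduction in net protein increase, calculated from optical density.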

Another experiment has as its system SF-268. The experiment in a line: Compound was tested for cancer cell line growth inhibition against human central nervous system (SF268) cell line. The gist of the method:
as §2

In another experiment the test system is HUVEC. The experiment in a line: Compound was tested for cancer cell line growth inhibition against human umbilical vein endothelial cells.
Another experiment relates to NCI-H460. The experiment in a line: Compound was tested for cancer cell line growth inhibition against lung cancer cells (NCI-H460). The note with it: Homo sapiens. The gist of the method: as §2
The next experiment concerns P388. The experiment in a line: Compound was tested for cancer cell line growth inhibition against murine P388 leukemia cell line. The note with it: Mus musculus. Summed up: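 Murine P388 leukemia cells are grown in 10% horse serum/Fisher medium for 24 h, then incubated 48 h with serial compound dilutions. Cells are counted on a particle counter, and ED50 for growth inhibition is calculated from the counts.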

A further experiment has as its system BXPC-3. Description: Compound was tested for cancer cell line growth inhibition against human pancreas (BXPC-3) cell line. Summed up:
as §2

For the next experiment, the system named is MCF7. Description: Compound was tested for cancer cell line growth inhibition against human breast (MCF-7) cell line. The gist of the method:
as §2

In the next experiment the test system is DU-145. The experiment in a line: Compound was tested for cancer cell line growth inhibition against human prostate (DU-145) cell line. Summed up:
as §2

The next experiment deals with Neisseria gonorrhoeae. Description: Compound was tested for minimum inhibitory concentration against Neisseria gonorrhoeae ATCC 49226. Summed up: as §1

For orientation: MIC means the least concentration at which growth counts as inhibited. The low end stands for a more susceptible organism, the high end for a less susceptible organism. The GI50 is the concentration at which growth is held to half of that of the control. Higher therefore signals less potent growth inhibition.

≈ marks a conversion by molar mass, not a printed value.

Take `C=C(C)CC(OC)[C@H](O)C(=O)N[C@@H](OC)[C@@H]1C[C@@H](O)C(C)(C)[C@@H](C[C@H](O)[C@@H](C)[C@H]2Cc3c(C)c(O)cc(O)c3C(=O)O2)O1` (stereo not given in full) [IRCINIASTATIN A]: the MIC in the experiment with Cryptococcus neoformans is 16000 ng/mL (≈ 26200 nM); with Neisseria gonorrhoeae, 64000 ng/mL (≈ 105000 nM). The GI50 was 2.1 ng/mL (≈ 3.44 nM) with KM-20L2; 1.2 ng/mL (≈ 1.97 nM) in the experiment on SF-268; below 0.5 ng/mL in the experiment on HUVEC; 0.73 ng/mL (≈ 1.2 nM) in the experiment with NCI-H460; 6 ng/mL (≈ 9.84 nM) in the experiment with P388; 0.5 ng/mL (≈ 0.82 nM) in the experiment with BXPC-3. Further, the GI50 with MCF7 stood at 0.66 ng/mL (≈ 1.08 nM); in the experiment with DU-145, 1.6 ng/mL (≈ 2.62 nM).
